From PubChem
An excerpt weighted towards active compounds, which were near 4.5% of everything screened.
TAAR1 agonist: human TAAR1 agonists, primary screen, Fluo-8 calcium fluorescence, CHO RD-HGA16 cells. Trace amine-associated receptor 1 (Homo sapiens), Q96RJ0. vehicle wells 0%, saturating PEA agonist 100%. activation, % at 3 µM. hit rate 0.99% among 360,000;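 active = activation above the mean activation of all test compounds in the run plus 3 SD, cut at about 38% in these data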
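test system = CHO RD-HGA16 cells carrying human TAAR1 plus Gα16 | schedule = 17-24 h seeding, 75 min 37 °C dye, 30 min RT | compound dosing = 3 µM single concentration | control set = DMSO and PEA EC100 | replicates = n 1 | signal = Fluo-8 fluorescence, 5 s baseline then 140 s kinetic read | measure = percent activation vs PEA EC100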
OX1R antag-1: antagonists of human orexin 1 receptor (OX1R) | Orexin/Hypocretin receptor type 1 (Homo sapiens), O43613 | OX1R-expressing cells, FRET antagonist read-out | inhibition, % at 6.6 µM | hit rate 1.8% among 330,000; in the data active = inhibition mostly above about 38%, no sharp cut-off; inactive = mostly below about 40%
Target sequence (O43613 whole entry, looked up): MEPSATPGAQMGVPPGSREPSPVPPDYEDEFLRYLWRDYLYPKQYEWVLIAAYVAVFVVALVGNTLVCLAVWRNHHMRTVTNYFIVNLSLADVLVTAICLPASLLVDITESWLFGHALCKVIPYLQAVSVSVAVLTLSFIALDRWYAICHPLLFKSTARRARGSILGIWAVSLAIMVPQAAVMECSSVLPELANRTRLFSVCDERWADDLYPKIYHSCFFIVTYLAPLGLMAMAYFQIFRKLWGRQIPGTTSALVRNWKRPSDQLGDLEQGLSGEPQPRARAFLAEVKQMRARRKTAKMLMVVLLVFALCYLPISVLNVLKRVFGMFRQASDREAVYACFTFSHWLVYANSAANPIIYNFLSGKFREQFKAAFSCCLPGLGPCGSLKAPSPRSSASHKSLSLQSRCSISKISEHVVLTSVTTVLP
OX1R antag-2: OX1R (HCRTR1) antagonists, primary screen, fluorescence, CHO/OX1R cells, Fluo-8 calcium, orexin A; inhibition, % at 5 µM; Fluo-8 calcium fluorescence; hit rate 0.43% among 330,000;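 active = inhibition above its plate's threshold, mean inhibition of all tested compounds on the plate plus 3 SD, cut at about 37% in these data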
GPR7 antagonist: GPR7 receptor antagonists, primary screen, cell-based, fluorescence, single concentration. inhibition, % at 4.4 µM. hit rate 1.1% among 290,000. GPR7-expressing cells, fluorescence antagonist assay. Neuropeptides B/W receptor type 1 (Homo sapiens), P48145; in the data active = inhibition above about 16%, passing the limit was not always enough;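 note: cells stimulated with the agonist NPW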
Target sequence (P48145 whole entry, looked up): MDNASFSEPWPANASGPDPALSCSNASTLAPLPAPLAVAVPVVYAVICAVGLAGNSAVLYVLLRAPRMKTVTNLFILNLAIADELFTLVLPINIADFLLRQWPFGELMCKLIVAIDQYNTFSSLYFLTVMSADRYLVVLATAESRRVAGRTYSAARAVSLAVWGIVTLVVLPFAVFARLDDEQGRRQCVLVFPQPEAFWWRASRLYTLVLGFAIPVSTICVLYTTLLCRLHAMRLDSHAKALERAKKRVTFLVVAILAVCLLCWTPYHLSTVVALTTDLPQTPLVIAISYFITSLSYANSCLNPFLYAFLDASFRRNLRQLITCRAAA
CHO parental Ca: ATP-evoked calcium signal inhibitors, parental CHO, primary screen, counter-screen for OX1R antagonist project, cell-based, fluorescence, Fluo-8 calcium dye; parental CHO-K1, ATP-induced calcium, Fluo-8 fluorescence; inhibition, % at 5.6 µM; hit rate 0.63% among 330,000;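 active = inhibition above that plate's mean sample inhibition plus 3 SD, cut at about 26% in these data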
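Assay system: parental CHO cells; Read-out basis: percent inhibition of ATP-evoked calcium rise, normalized to controls; Benchmarks: ATP and no-ATP DMSO wells; Compound dosing: single nominal dose of 5.6 µM per compound; Signal: Fluo-8 calcium dye fluorescence; Also added: ATP as calcium-mobilizing challenge; Repeats: singlicate.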
TAAR1 antag: human TAAR1 antagonists, primary screen, Fluo-8 calcium fluorescence, CHO RD-HGA16 cells. antagonist. hit rate 1.5% among 360,000. Trace amine-associated receptor 1 (Homo sapiens), Q96RJ0. inhibition, % at 3 µM;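 active = inhibition above a per-plate cutoff, the mean inhibition of test compounds on that plate plus 3 SD, cut at about 49% in these data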
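Assay system: RD-HGA16 CHO cells with stable hTAAR1 and Gα16 / Reagent: EC80 β-phenethylamine stimulus / Doses: 3 µM, single point / Timing: dye loading 75 min at 37 °C, then 30 min room temperature / Measured by: Fluo-8 intracellular calcium dye fluorescence, real-time kinetic reads / Controls: vehicle wells and EC80 agonist wells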
Hits are given with their value.

What do the screens show for `Cc1ccc2nc(N=C(N)N)nc(C)c2c1`?
TAAR1 agonist: inactive; OX1R antag-1: inactive; OX1R antag-2: inactive; GPR7 antagonist: inactive; CHO parental Ca: inactive; TAAR1 antag: inactive

How did C[C@@H]1CCCCO[C@@H](CN(C)Cc2ccc(C(=O)O)cc2)[C@@H](C)CN([C@H](C)CO)C(=O)c2cc(NS(C)(=O)=O)ccc2O1 do in these assays?
TAAR1 agonist: inactive; TAAR1 antag: inactive

What do the screens show for `Cc1ccsc1C(=O)NNC(=O)c1ccncc1`?
TAAR1 agonist: inactive; TAAR1 antag: inactive

How did O=C(CNC(=O)c1ccc(Br)cc1)c1ccccc1 do in these assays?
TAAR1 agonist: inactive; OX1R antag-1: inactive; OX1R antag-2: inactive; GPR7 antagonist: inactive; CHO parental Ca: inactive; TAAR1 antag: inactive

What do the screens show for `CCc1c(-c2cccc(Cl)c2)ncn1CCc1ccccc1OC`?
TAAR1 agonist: inactive; TAAR1 antag: inactive

Results for c1ccc(CCN(Cc2ccccc2)Cc2nc(C3CC3)no2)cc1 ?
TAAR1 agonist: 38; OX1R antag-1: inactive; OX1R antag-2: inactive; GPR7 antagonist: inactive; CHO parental Ca: inactive; TAAR1 antag: inactive

Results for COc1ccc(NC(=O)CCCSc2nc(-c3ccco3)cc(C(F)(F)F)n2)cc1OC ?
TAAR1 agonist: inactive; OX1R antag-1: 66; OX1R antag-2: inactive; GPR7 antagonist: inactive; CHO parental Ca: inactive; TAAR1 antag: inactive

What do the screens show for `Clc1cccc(-c2nc(NCc3cccnc3)c3ccccc3n2)c1`?
TAAR1 agonist: inactive; OX1R antag-1: 64; OX1R antag-2: inactive; GPR7 antagonist: inactive; CHO parental Ca: inactive; TAAR1 antag: inactive

How did O=C(NC(=S)NCCC1=CCCCC1)c1ccccc1Br do in these assays?
TAAR1 agonist: inactive; OX1R antag-1: 65; OX1R antag-2: inactive; GPR7 antagonist: inactive; CHO parental Ca: inactive; TAAR1 antag: inactive

What do the screens show for `Cc1cc(OCC(=O)Nc2ccncc2)ccc1Cl`?
TAAR1 agonist: inactive; OX1R antag-1: inactive; OX1R antag-2: inactive; GPR7 antagonist: inactive; CHO parental Ca: 30; TAAR1 antag: inactive

Results for O=C(c1ccc(F)cc1)c1ccc(-c2ccc(F)cc2)nc1 ?
TAAR1 agonist: inactive; OX1R antag-1: inactive; OX1R antag-2: inactive; GPR7 antagonist: inactive; CHO parental Ca: inactive; TAAR1 antag: inactive

What do the screens show for `CCOC(=O)C1CCCN(c2cc(C)nc3cc(-c4ccc(F)cc4)nn23)C1` (stereo not drawn)?
TAAR1 agonist: 43; OX1R antag-1: inactive; OX1R antag-2: inactive; GPR7 antagonist: inactive; CHO parental Ca: inactive; TAAR1 antag: inactive

What do the screens show for `COc1ccc(CC2=CC(=O)c3ccccc3C2=O)cc1`?
TAAR1 agonist: inactive; OX1R antag-1: 39; OX1R antag-2: inactive; GPR7 antagonist: inactive; CHO parental Ca: inactive; TAAR1 antag: inactive

Results for CC(C)(C)c1ccc(NC(=O)COc2ccc(-n3ccnc3)cc2)cc1 ?
TAAR1 agonist: inactive; OX1R antag-1: inactive; OX1R antag-2: 62; GPR7 antagonist: inactive; CHO parental Ca: 44; TAAR1 antag: 57

What do the screens show for `CC(CC(=O)Nc1ncc([N+](=O)[O-])s1)c1ccccc1` (stereo not drawn)?
TAAR1 agonist: inactive; OX1R antag-1: 35.3; OX1R antag-2: inactive; GPR7 antagonist: inactive; CHO parental Ca: inactive; TAAR1 antag: inactive

What do the screens show for `O=C(c1ccccn1)N(Cc1ccco1)C1(C(=O)Nc2ccc(Br)cc2)CCCCC1`?
TAAR1 agonist: inactive; TAAR1 antag: inactive

How did COCCn1cnnc1SCC(=O)Nc1cccc(S(=O)(=O)N2CCCCCC2)c1 do in these assays?
TAAR1 agonist: inactive; OX1R antag-1: inactive; OX1R antag-2: inactive; GPR7 antagonist: 20; CHO parental Ca: inactive; TAAR1 antag: inactive

Results for CCCN1C(=O)c2n[nH]c(C)c2C1c1ccc2c(c1)OCO2 (stereo not drawn) ?
TAAR1 agonist: inactive; TAAR1 antag: inactive

How did CCC(c1nc2ccccc2[nH]1)n1c(C)nc2ccccc21 (stereo not drawn) do in these assays?
TAAR1 agonist: inactive; TAAR1 antag: inactive

What do the screens show for `C=CCNC(=O)c1ccc(Cn2cc(C(F)(F)F)ccc2=O)cc1`?
TAAR1 agonist: inactive; OX1R antag-1: inactive; OX1R antag-2: inactive; GPR7 antagonist: inactive; CHO parental Ca: inactive; TAAR1 antag: inactive

Results for COc1cc(CN2CCc3ccc(NC(=O)CCc4ccccc4OC)cc3C2)ccc1O ?
TAAR1 agonist: inactive; OX1R antag-1: inactive; OX1R antag-2: inactive; GPR7 antagonist: inactive; CHO parental Ca: inactive; TAAR1 antag: inactive

How did c1ccc2c(c1)CCN(c1nc3ccccc3n3cnnc13)C2 do in these assays?
TAAR1 agonist: inactive; OX1R antag-1: 53; OX1R antag-2: inactive; GPR7 antagonist: inactive; CHO parental Ca: inactive; TAAR1 antag: inactive

Results for CCOC(=O)c1sc(N)c(C#N)c1CSc1nc2ccc(OCC)cc2[nH]1 ?
TAAR1 agonist: inactive; OX1R antag-1: 47.0; OX1R antag-2: inactive; GPR7 antagonist: inactive; CHO parental Ca: inactive; TAAR1 antag: inactive

How did CCc1c(-c2ccc(Br)cc2)ncn1CCc1ccccc1OC do in these assays?
TAAR1 agonist: inactive; TAAR1 antag: inactive

What do the screens show for `CCCC(NCC(O)COc1ccc(-c2ccccc2)cc1)c1ccccc1` (stereo not drawn)?
TAAR1 agonist: 40; OX1R antag-1: inactive; OX1R antag-2: inactive; GPR7 antagonist: inactive; CHO parental Ca: 53; TAAR1 antag: inactive

How did CCOc1ccc(C(=O)Nc2ccc3c(c2)C(=O)NC3=O)cc1 do in these assays?
TAAR1 agonist: inactive; OX1R antag-1: inactive; OX1R antag-2: inactive; GPR7 antagonist: inactive; CHO parental Ca: inactive; TAAR1 antag: inactive

Results for CCCCCCn1c(COc2ccccc2F)nnc1SCC(=O)NC1CCS(=O)(=O)C1 (stereo not drawn) ?
TAAR1 agonist: inactive; TAAR1 antag: inactive

What do the screens show for `Cn1cnnc1SCC(=O)Nc1ncc([N+](=O)[O-])s1`?
TAAR1 agonist: inactive; OX1R antag-1: 35.4; OX1R antag-2: inactive; CHO parental Ca: inactive; TAAR1 antag: inactive

What do the screens show for `N#CC(c1ccc(F)cc1)c1ccc(C(=O)c2ccc(F)cc2)cc1` (stereo not drawn)?
TAAR1 agonist: inactive; OX1R antag-1: inactive; OX1R antag-2: inactive; GPR7 antagonist: inactive; CHO parental Ca: inactive; TAAR1 antag: 56

How did COc1ccc(C(=O)CCC(=O)NCCc2ccccc2F)cc1 do in these assays?
TAAR1 agonist: 39; OX1R antag-1: inactive; OX1R antag-2: inactive; GPR7 antagonist: inactive; CHO parental Ca: inactive; TAAR1 antag: 71

Results for CCc1c(C)sc(NC(=O)Cc2ccccc2C)c1C(=O)N1CCOCC1 ?
TAAR1 agonist: inactive; OX1R antag-1: inactive; OX1R antag-2: inactive; GPR7 antagonist: inactive; CHO parental Ca: inactive; TAAR1 antag: inactive
